Test results taken from ChEMBL document CHEMBL2413000, “Control of the intracellular levels of prostaglandin E₂ through inhibition of the 15-hydroxyprostaglandin dehydrogenase for wound healing” (Bioorg Med Chem, 2013).
Activity calls are given as the source filed them. No cut-off for these calls is given here.

Columns and labels:
[1] = target: T1, 15-hydroxyprostaglandin dehydrogenase [NAD(+)] (Homo sapiens, UniProt P15428); assay: Inhibition of human GST-fused 15-PGDH expressed in Escherichia coli BL21 using PGE2 as substrate assessed as formation of NADH by fluorescence spectrophotometric analysis
T1 sequence (P15428 whole entry): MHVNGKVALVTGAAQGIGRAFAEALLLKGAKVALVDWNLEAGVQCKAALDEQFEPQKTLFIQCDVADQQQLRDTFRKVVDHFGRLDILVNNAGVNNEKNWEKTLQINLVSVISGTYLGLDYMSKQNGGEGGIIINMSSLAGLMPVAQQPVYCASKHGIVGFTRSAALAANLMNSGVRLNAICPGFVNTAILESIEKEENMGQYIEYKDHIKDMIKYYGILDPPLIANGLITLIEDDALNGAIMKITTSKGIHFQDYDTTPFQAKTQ
How it was run: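 GST-tagged 15-PGDH from pGEX-2T in E. coli BL-21 LysS, IPTG-induced 12 h at 25 °C, glutathione-Sepharose purified. Triplicates per concentration; IC50 derived.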

[2] = target: T2, 15-hydroxyprostaglandin dehydrogenase [NAD(+)] (Homo sapiens) (UniProt P15428); assay: Inhibition of 15-PGDH in IL-1beta-stimulated human A549 cells assessed as increase in PGE2 level at 5 uM after 5 hrs by enzyme immunoassay relative to control; assay type: cell-based; conditions: in the assay text read “after 12 hrs” for “after 5 hrs”
T2 sequence (whole entry): T1 sequence (P15428 whole entry)
How it was run: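 A549 cells seeded at 5×10^5 per well, incubated overnight in RPMI with FBS and antibiotic at 37 °C, 5% CO₂, then treated with inhibitor at 5 μM. Medium collected (text gives 5 h in one passage, 12 h in methods). PGE₂ measured by kit enzyme immunoassay and compared with untreated control. Three independent experiments.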

[3] = target: T2, 15-hydroxyprostaglandin dehydrogenase [NAD(+)] (Homo sapiens); assay: Inhibition of 15-PGDH in IL-1beta-stimulated human A549 cells assessed as increase in PGE2 level after 5 hrs by enzyme immunoassay; assay type: cell-based
How it was run: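 IL-1β-stimulated A549 cells (RPMI, 10% heat-inactivated FBS, 5% CO₂, 37 °C) exposed to inhibitors at various concentrations for 5 h. PGE₂ in the collected medium quantified by enzyme immunoassay.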

[4] = target: T2, 15-hydroxyprostaglandin dehydrogenase [NAD(+)] (Homo sapiens); assay: Inhibition of 15-PGDH in IL-1beta-stimulated human A549 cells assessed as increase in PGE2 level at 5 uM after 12 hrs by enzyme immunoassay relative to control
HaCaT = assay: Wound healing activity in scratch made human HaCaT cells at 5 uM after 48 hrs by inverted microscopic analysis relative to control; assay type: functional, cell-based
How it was run: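 HaCaT cells plated at ca. 5×10^5 per well in DMEM with 10% FBS and 10 µg/mL mitomycin, 37 °C, 5% CO₂, grown to ca. 80% confluence. Monolayer scratched with a 200 µL pipette tip, then incubated with 5 µM test agent; 1 ng TGF-β1 as positive control. Wound width imaged by inverted microscope at wounding and after 48 h, compared with untreated control.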

Structure (SMILES): O=C1NC(=O)/C(=C/c2ccc(OCCCCc3ccccc3)cc2Cl)S1
- IC50 [1]: 81 nM

Structure (SMILES): O=C1N=C(O)S/C1=C\c1ccc(OCCCc2ccccc2)c(Cl)c1
- inhibition [2]: Active
- inhibition [3]: Dose-dependent effect

Structure (SMILES): O=C1NC(=O)/C(=C/c2ccc(OCCc3ccccn3)c(Cl)c2)S1
- IC50 [1]: 4440 nM

Structure (SMILES): O=C1N=C(O)S/C1=C\c1ccc(OCCc2ccccc2)c(Cl)c1
- fold change (FC) [4]: 5
- Activity (HaCaT): Active
- inhibition [3]: Dose-dependent effect

Structure (SMILES): O=C1NC(=O)/C(=C/c2ccc(OCc3ccc([N+](=O)[O-])cc3)c(Cl)c2)S1
- IC50 [1]: 930 nM

Structure (SMILES): O=C1N=C(O)S/C1=C\c1ccc(OCCCCc2ccccc2)c(Cl)c1
- inhibition [2]: Active
- inhibition [3]: Dose-dependent effect

Structure (SMILES): O=C1NC(=O)/C(=C/c2ccc(OCC3CC4CCC3C4)c(Cl)c2)S1 (stereo unspecified)
- IC50 [1]: 165 nM

Structure (SMILES): CCc1ccc(CCOc2ccc(/C=C3\SC(=O)NC3=O)cc2Cl)nc1
- IC50 [1]: 2080 nM

Structure (SMILES): O=C1NC(=O)/C(=C/c2ccc(OCCc3ccc([N+](=O)[O-])o3)c(Cl)c2)S1
- IC50 [1]: 123 nM

Structure (SMILES): O=C1NC(=O)/C(=C/c2ccc(OCc3ccc([N+](=O)[O-])cc3)cc2Cl)S1
- IC50 [1]: 4540 nM

Structure (SMILES): CC(Oc1ccc(/C=C2\SC(=O)NC2=O)cc1Cl)C1CC1 (stereo unspecified)
- IC50 [1]: 132 nM

Structure (SMILES): C=C(C)C1CCC(COc2ccc(/C=C3\SC(=O)NC3=O)cc2Cl)CC1 (stereo unspecified)
- IC50 [1]: 75 nM

Structure (SMILES): O=C1NC(=O)/C(=C/c2ccc(Oc3cccc([N+](=O)[O-])c3)c(Cl)c2)S1
- IC50 [1]: 100 nM

Structure (SMILES): O=C1NC(=O)/C(=C/c2ccc(OCCOC3CCCCC3)c(Cl)c2)S1
- IC50 [1]: 20 nM

Structure (SMILES): O=C1N=C(O)S/C1=C\c1ccc(OCCC2CCCCC2)cc1Cl
- IC50 [1]: 13 nM

Structure (SMILES): O=C1NC(=O)/C(=C/c2ccc(OC(=O)c3cccs3)c(Cl)c2)S1
- IC50 [1]: 264 nM

Structure (SMILES): O=C1NC(=O)/C(=C/c2ccc(Oc3cccc(/C=C/[N+](=O)[O-])c3)c(Cl)c2)S1
- IC50 [1]: 59 nM

Structure (SMILES): O=C1NC(=O)/C(=C/c2ccc(OCc3ccc4c(c3)OCO4)c(Cl)c2)S1
- IC50 [1]: 193 nM

Structure (SMILES): O=C1NC(=O)/C(=C/c2ccc(OCCC3CCCC3)cc2Cl)S1
- IC50 [1]: 42 nM

Structure (SMILES): CC(C)OCCOc1ccc(/C=C2\SC(=O)NC2=O)c(Cl)c1
- IC50 [1]: 1050 nM

Structure (SMILES): O=C1NC(=O)/C(=C/c2ccc(OCC3CCC3)c(Cl)c2)S1
- IC50 [1]: 9 nM

Structure (SMILES): O=C1NC(=O)/C(=C/c2ccc(Oc3cccc4c3CCCC4=O)c(Cl)c2)S1
- IC50 [1]: 71 nM

Structure (SMILES): O=C1NC(=O)/C(=C/c2ccc(OCCOC3CCCCC3)cc2Cl)S1
- IC50 [1]: 211 nM

Structure (SMILES): O=C1N=C(O)S/C1=C\c1ccc(OCc2ccccc2)c(Cl)c1
- inhibition [2]: Active
- inhibition [3]: Dose-dependent effect

Structure (SMILES): Cc1ncsc1CCOc1ccc(/C=C2\SC(=O)NC2=O)cc1Cl
- IC50 [1]: 5170 nM

Structure (SMILES): O=C1NC(=O)/C(=C/c2ccc(OCC3CCCC3)c(Cl)c2)S1
- IC50 [1]: 11 nM
